High-throughput results deposited in PubChem by Broad Institute.
DENV2 CPE – protects cells from dengue virus 2 cytopathic effect; DENV2-infected cells, cytopathic effect rescue, plate reader; actives 1.7% (n = 350,000); CPE inhibition, % at 9.99 µM; in the data active = CPE inhibition above about 20%, passing the limit was not always enough; inconclusive = no clear call, values can overlap the other calls; tested in BHK-21 cells
E-selectin induc – E-selectin induction on HUVECs. P16581. HUVEC E-selectin immunofluorescence imaging; normalized: neutral wells 0, TNF-alpha wells 100. activation, % at 7.58 µM. actives 0.37% (n = 260,000);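 active = mean E-selectin-positive cell signal at least 10% of the positive control, reached in at least 60% of replicates, without over 20% cell loss; inconclusive = no rule given, readout overlaps actives, possibly toxicity-flagged; inactive = the rest, including those meeting only one limit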
Target sequence (P16581 whole entry, looked up): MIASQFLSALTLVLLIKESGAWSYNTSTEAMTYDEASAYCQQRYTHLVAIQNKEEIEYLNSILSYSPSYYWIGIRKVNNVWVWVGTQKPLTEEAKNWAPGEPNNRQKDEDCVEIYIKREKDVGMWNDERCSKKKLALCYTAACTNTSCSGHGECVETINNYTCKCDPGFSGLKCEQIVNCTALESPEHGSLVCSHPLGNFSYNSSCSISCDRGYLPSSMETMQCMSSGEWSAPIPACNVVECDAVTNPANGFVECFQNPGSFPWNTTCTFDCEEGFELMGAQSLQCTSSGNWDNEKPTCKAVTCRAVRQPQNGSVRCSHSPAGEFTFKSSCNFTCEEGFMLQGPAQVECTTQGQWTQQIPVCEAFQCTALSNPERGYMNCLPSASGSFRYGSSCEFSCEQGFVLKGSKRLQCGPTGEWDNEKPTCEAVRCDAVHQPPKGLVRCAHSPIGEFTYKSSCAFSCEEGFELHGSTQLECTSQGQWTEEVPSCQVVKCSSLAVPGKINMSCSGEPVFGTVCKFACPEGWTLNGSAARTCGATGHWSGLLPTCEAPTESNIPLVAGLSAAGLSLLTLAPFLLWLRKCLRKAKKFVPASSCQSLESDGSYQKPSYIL
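System: HUVEC, human umbilical vein endothelial cells; quantity: 3,000 cells/well; buffer or medium: EGM-2 medium, gelatin-coated wells; dosing: single-point compound dose; detection: immunofluorescence imaging; evaluation: % PE-positive cells; benchmarks: TNF-alpha, DMSO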
miR122 inh – miR-122 inhibition in Huh7 cells; activation (reporter increase), % at 12.5 µM; Huh7 miR-122 Renilla luciferase sensor, 48 h; neutral wells = 0, positive control = 100; actives 0.3% (n = 340,000);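 active = mean replicate activation score at least 90 and every replicate individually at or above 90; inconclusive = only one of the two criteria met; inactive = neither criterion met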;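 note: higher luciferase means less miR-122 activity so hits act as miR-122 inhibitors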
Cneo AK release – Cryptococcus neoformans lysis via adenylate kinase release; actives 0.2% (n = 360,000); lysis activity, % at 15 µM; C. neoformans lysis, adenylate kinase release luminescence, 4 h; normalised: neutral wells 0, clomiphene wells 100;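 active = mean lysis activity across replicates of at least 80%, whatever share of replicates individually reach that level; inactive = mean lysis activity below 80%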
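Material – Cryptococcus neoformans yeast cells · Quantity – 5 × 10^6 yeast cells/mL · Buffer or medium – YPD medium · Compound – single dose · Timing – 4 h static compound exposure, 37 °C, read 1 h post-reagent · Signal – adenylate kinase release luminescence · Read-out basis – lysis from increased AK signal · Benchmarks – Clomiphene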
Ecoli rRNA inh – selective bacterial rRNA inhibition in E. coli; E. coli WT GFP vs humanized-ribosome RFP mutants, fluorescence, 24 h; hits give low values; DMSO median 0, no signal -100; GFP signal change (wild-type ribosome), % (concentration not given with the values); actives 1.6% (n = 350,000); AID 720706;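 active = significant combined selectivity score with lowered wild-type GFP, culture density cut under 30%, mutant RFP and density less affected; inactive = any of these conditions unmet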
Numbers stand for hits; 0 = inactive; ? = inconclusive; - = no result shown; [ ] = another dose, or the depositor's remark. Sampled rows, rich in hits. Any-hit rate of the full collection: about 3.1%.

SMILES	DENV2 CPE	E-selectin induc	miR122 inh	Cneo AK release	Ecoli rRNA inh
COc1cc(OC)c(CNS(=O)(=O)c2ccc(Br)cc2)c(OC)c1	0	-	-	0	-
CC(C)(C)NC(=O)CSc1nnc(-c2ccccc2)c(-c2ccccc2)n1	-	-	0	0	-
O=C1NC[C@H](Cc2ccccc2)N(CC2CCN(CCCCc3ccccc3)CC2)C1=O	35	-	0	0	-
COc1ccc(COC[C@@]23Oc4ccccc4[C@@H](NC(=S)N2C)[C@H]3CO[Si](C)(C)C(C)(C)C)cc1	0	-	-	0	-
Cc1ccc(S(=O)(=O)Nc2ccc3c(c2)C(=O)N([C@H](C)CO)C[C@H](C)[C@H](CN(C)C(=O)Nc2c(C)noc2C)O3)cc1	0	0	0	0	0
COc1ccc([C@H]2N[C@]3(CCCN(Cc4ccc(C)cc4)C3=O)[C@H]3C(=O)N(C)C(=O)[C@@H]23)cc1	0	0	0	0	0
Nc1c(C(=O)c2ccccc2)sc2nsc(SCCN3CCCC3)c12	57	0	0	0	0
O=C(CCC(=O)N1CCOCC1)Nc1ccc(Cl)c(Cl)c1	0	85	0	0	0
O=[N+]([O-])c1ccc(CN2CCN(c3ccccc3)CC2)o1	0	0	-	0	0
Cc1noc(C)c1NC(=O)N[C@@H]1C=C[C@@H](CC(=O)N2CCCCC2)O[C@@H]1CO	0	0	-	0	0
O=CN/N=C/c1c(O)ccc2ccccc12	0	0	0	-	-20
Cc1c(NC(=O)C(C)OC(=O)c2cc(Cl)ccc2O)c(=O)n(-c2ccccc2)n1C (stereo not drawn)	31	0	0	0	0
CC1Cc2ccccc2N1C(=O)COC(=O)c1cccc(Br)c1 (stereo not drawn)	0	-	0	0	-32
C#CC[N+](CC)(CC)CC#Cc1ccccc1	0	0	0	0	0
Cc1ccccc1OCCNC(=O)CNC(=O)c1ccccc1O	0	-	0	0	-27
Nc1ccn([C@@H]2O[C@H](C(=O)NCCc3ccc(F)cc3)[C@@H](O)[C@H]2O)c(=O)n1	87.3	0	0	0	0
Nc1c2c(nc3ccccc13)CCCC2	?	0	0	0	-
O=C(C[C@H]1C[C@@H]2c3cc(NC(=O)c4ccc5c(c4)OCO5)ccc3O[C@@H]2[C@@H](CO)O1)NCc1ccccn1	0	0	0	0	0
CCN(c1ccccc1)c1cc(C)nc2nc(C)nn12	0	0	0	0	0
CO[C@@H]1CN(C)C(=O)c2cc(NS(=O)(=O)c3ccccc3)ccc2OC[C@H](C)N(C)C[C@H]1C	21	0	0	0	0
COc1ccccc1N/C(=N/S(=O)(=O)c1ccc(Cl)cc1)c1ccccc1	-	-	0	0	-
CN1C(=O)c2cc(NC(=O)Nc3ccccc3)ccc2OC[C@@H]2O[C@H](CC(=O)O)CC[C@H]21	-	0	-	-	0
O=C(/C=C/c1cc(Br)ccc1O)c1ccco1	0	0	195	0	0
COc1ccc(NC(=O)C2CCC(=O)N2)cc1 (stereo not drawn)	-	-	0	0	-
Cc1ccc(NC(=O)CN2CCN(Cc3ccccc3)CC2)c(Br)c1	0	-	0	0	-22.8
SMILES	DENV2 CPE	E-selectin induc	miR122 inh	Cneo AK release	Ecoli rRNA inh
OC1CCN(C(=S)NCCc2ccccc2)CC1	-	-	0	0	-
CCOC(=O)c1cnc2c(c(C3CC3)nn2C)c1N1CCOCC1	0	29.0	0	0	0
CCC(=O)N(C)C[C@@H]1Oc2cc(-c3cccc(OC)c3)ccc2S(=O)(=O)N([C@@H](C)CO)C[C@@H]1C	0	0	0	0	0
CCc1nc2ccc(C(=O)NCCOc3ccc(OC)cc3)cn2c1N(C)Cc1ccc(N(C)C)cc1	0	0	0	0	-23
Oc1c(CN2CCCCC2)ccc2cccnc12	0	0	-	0	-13.4
CCOC(=O)C(=CNc1ccc(Cl)cn1)C(=O)OCC	67	0	-	-	0
CO[C@H]1CN(C)C(=O)c2ccc(NS(C)(=O)=O)cc2OC[C@H](C)NC[C@H]1C	0	0	0	0	0
COc1ccc(S(=O)(=O)Nc2ccc3c(c2)C(=O)N([C@@H](C)CO)C[C@H](C)[C@H](CN(C)Cc2ccncc2)OCCCC[C@H](C)O3)cc1	106	0	0	0	0
COc1ccc(-c2ccc3c(c2)[C@@H]2[C@@H](CCN2C(=O)C2CCOCC2)[C@@H](CO)N3C)cc1	115.0	0	0	0	0
C[C@H](CO)N1C[C@H](C)[C@@H](CN(C)Cc2ccc3c(c2)OCO3)Oc2ccc(N(C)C)cc2C1=O	23	0	0	0	0
CCCN(C)C[C@H]1Oc2cc(C#CCC3CCCC3)ccc2S(=O)(=O)N([C@H](C)CO)C[C@H]1C	-	0	0	-	0
Cc1cccc(S(=O)(=O)N2CCCCN3[C@H](CO)[C@H](c4ccc(-c5cccnc5)cc4)[C@H]3C2)c1	0	0	0	0	0
COc1ccc(-c2ccc([C@H]3[C@H](CO)N4CCCCN(C(=O)c5ccc(F)cc5)C[C@@H]34)cc2)cc1	-	0	0	0	0
CO[C@H]1CN(C)C(=O)c2cc(NC(=O)Nc3ccccc3F)ccc2OC[C@H](C)N(C(C)=O)C[C@H]1C	21	0	-	0	0
C=CCn1c(O)c(C=Nc2ccccc2)sc1=S	0	0	0	0	-22.0
CCOc1ccc(NC(=O)Nc2cc(-c3ccccc3)sc2C(=O)OC)cc1	0	-	0	0	0
CO[C@H]1CN(C)C(=O)c2ccc(NS(=O)(=O)c3ccccc3)cc2OC[C@H](C)N(C)C[C@H]1C	-	0	0	-	0
COc1ccc(/C=N/NC(=O)c2nnn(-c3nonc3N)c2CN(C)c2ccccc2)cc1	0	-	0	0	0
Cc1ccc2cc(CN(CCc3ccccc3)C(=S)NCCCN(C)C)c(=O)[nH]c2c1	0	-	0	0	0
O=C(C[C@H]1CC[C@H]2[C@@H](COC[C@H](O)CN2Cc2ccccc2F)O1)N1CCc2ccccc2C1	27.9	0	0	0	0
